From paper PMC4431436 (Oncology Reports, 2015)
“Also recorded” adds a separate entry of the source. Like-named read-outs stand apart in the source and are kept apart here.

What was measured:
[1] = test system: murine B16F10 melanoma; test: lung metastasis in the murine B16F10 melanoma prevention model; format: in vivo, B6D2F1 hybrid female mice; details: for total tumor colony number on lung surface: Veh 90±5, mean ± SEM
Procedure, shortened: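 6-week-old B6D2F1 females got 1.5×10⁵ B16F10 cells (cultured in DMEM/10% FBS) by i.v. tail vein. Necropsy ~2 weeks. Surface colonies counted across five lung regions; formalin-fixed frontal H&E sections for tumor area. Mean ± SEM; ANOVA/Tukey or t-test; Fisher's PLSD for area.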

[2] = molecular target: purified human αvβ3 integrin (Homo sapiens, UniProt P05106+P06756); test: 3H-MK-0429 binding assay with purified receptor
[3] = molecular target: purified murine αvβ3 integrin (Mus musculus, UniProt O54890+P43406); test: 3H-MK-0429 binding assay with purified receptor
[4] = molecular target: T1, purified rat αvβ3 integrin (Rattus norvegicus, UniProt F1LZX9+Q8R2H2); test: 3H-MK-0429 binding assay with purified receptor
T1 sequence (F1LZX9 31-1043): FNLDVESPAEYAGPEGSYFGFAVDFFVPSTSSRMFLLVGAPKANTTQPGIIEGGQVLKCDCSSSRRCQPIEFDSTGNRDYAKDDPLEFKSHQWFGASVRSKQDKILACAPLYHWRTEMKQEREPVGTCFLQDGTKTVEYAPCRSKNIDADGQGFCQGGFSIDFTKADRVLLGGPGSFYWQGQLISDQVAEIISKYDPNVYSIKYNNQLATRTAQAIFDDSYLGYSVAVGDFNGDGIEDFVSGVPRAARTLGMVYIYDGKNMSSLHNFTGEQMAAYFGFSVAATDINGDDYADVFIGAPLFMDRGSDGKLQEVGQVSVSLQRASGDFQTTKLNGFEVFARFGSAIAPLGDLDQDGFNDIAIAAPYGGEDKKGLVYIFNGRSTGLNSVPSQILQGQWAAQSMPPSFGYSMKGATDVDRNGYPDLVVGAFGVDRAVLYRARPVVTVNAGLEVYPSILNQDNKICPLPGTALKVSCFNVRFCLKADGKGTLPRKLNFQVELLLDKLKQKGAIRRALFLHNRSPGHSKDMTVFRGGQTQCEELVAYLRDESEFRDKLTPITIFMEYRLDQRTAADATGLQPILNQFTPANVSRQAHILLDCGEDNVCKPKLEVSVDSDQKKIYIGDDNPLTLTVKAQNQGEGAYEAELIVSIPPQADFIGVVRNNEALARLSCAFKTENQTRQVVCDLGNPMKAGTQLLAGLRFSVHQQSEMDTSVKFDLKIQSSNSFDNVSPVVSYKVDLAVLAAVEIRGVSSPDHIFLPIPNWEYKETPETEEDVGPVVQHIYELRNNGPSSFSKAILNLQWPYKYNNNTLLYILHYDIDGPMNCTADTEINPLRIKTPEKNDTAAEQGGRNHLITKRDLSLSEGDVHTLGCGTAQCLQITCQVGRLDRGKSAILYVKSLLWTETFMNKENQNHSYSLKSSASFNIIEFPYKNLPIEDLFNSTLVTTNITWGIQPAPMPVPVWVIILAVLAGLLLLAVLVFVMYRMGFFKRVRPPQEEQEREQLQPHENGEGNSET
T1 sequence (Q8R2H2 26-787): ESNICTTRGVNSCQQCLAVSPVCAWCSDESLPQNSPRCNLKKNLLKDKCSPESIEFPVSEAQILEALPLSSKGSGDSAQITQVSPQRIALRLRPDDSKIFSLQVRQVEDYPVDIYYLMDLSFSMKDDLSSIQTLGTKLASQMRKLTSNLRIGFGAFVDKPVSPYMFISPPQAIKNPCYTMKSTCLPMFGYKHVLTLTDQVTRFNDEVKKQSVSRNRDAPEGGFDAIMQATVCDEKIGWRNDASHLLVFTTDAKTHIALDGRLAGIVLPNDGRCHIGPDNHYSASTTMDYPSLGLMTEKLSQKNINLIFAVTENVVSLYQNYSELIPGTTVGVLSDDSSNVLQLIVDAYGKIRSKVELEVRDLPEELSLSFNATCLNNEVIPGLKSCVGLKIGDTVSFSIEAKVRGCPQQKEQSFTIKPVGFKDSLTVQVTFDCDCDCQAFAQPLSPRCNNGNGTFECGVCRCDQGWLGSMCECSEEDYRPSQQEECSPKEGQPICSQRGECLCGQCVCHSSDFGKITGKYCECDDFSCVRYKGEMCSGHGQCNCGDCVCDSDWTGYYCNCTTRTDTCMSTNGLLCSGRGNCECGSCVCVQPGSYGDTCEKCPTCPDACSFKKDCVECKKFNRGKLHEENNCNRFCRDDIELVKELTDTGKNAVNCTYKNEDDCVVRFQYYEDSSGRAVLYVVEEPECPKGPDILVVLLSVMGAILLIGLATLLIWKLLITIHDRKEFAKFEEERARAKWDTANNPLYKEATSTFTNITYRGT

[5] = molecular target: human integrin αvβ3 (Homo sapiens, UniProt P05106+P06756); test: cell adhesion assay, HeK293-αvβ3 cells to vitronectin; format: cell-based
Procedure, shortened: (§1)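 Stably transfected HEK293 cells overexpressing a human integrin, 25×10³ cells/well, attached for 2 h at 37°C in a humidified incubator, with or without increasing concentrations of test compound. Wells were coated with vitronectin (αvβ3, αvβ5), fibrinogen (αIIbβ3) or fibronectin (α5β1). Non-attached cells were washed off. Attached cells were quantified by colorimetric hexosaminidase activity against a per-line standard curve; mean of triplicates.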

[6] = test system: human integrin αvβ5; test: cell adhesion assay, HeK293 overexpressing αvβ5 to vitronectin; format: cell-based; details: relative to αvβ3-mediated adhesion
Procedure, shortened: as §1

[7] = test system: human integrin αIIbβ3; test: cell adhesion assay, HeK293 overexpressing αIIbβ3 to fibrinogen; format: cell-based; details: relative to αvβ3-mediated adhesion
Procedure, shortened: as §1

[8] = test system: human integrin α5β1; test: cell adhesion assay, HeK293 overexpressing α5β1 to fibronectin; format: cell-based; details: relative to αvβ3-mediated adhesion
Procedure, shortened: as §1

[9] = body weight of mice injected with B16F10 melanoma; format: in vivo, B6D2F1 hybrid female mice; details: 100 and 300 mg/kg, p.o., b.i.d., over the study duration
[10] = test system: B16F10-luc melanoma cells; test: bioluminescent imaging of de novo lung metastasis, B16F10-luc melanoma model; format: in vivo, (nu/nu) female mice
Procedure, shortened: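 8-week-old nu/nu females got 2.5×10⁵ G418-selected luciferase-expressing B16F10 cells i.v. From day 1, saline or test compound 300 mg/kg p.o. b.i.d. for two weeks; n=10/group. Imaged on days 0, 3, 8, 11 and 15 under 2.5% isoflurane after D-luciferin 90 mg/kg i.p. Total flux (photons/s) taken in head, lung and abdomen ROIs, dorsal and ventral. Then ex vivo lung imaging and surface colony counts. Mean ± SEM.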

[11] = test system: osteoclastic bone resorption; details: read-out: IC50, inhibition of osteoclastic bone resorption; in vitro; cited from earlier work
[12] = ovariectomized rats; cited from earlier work
[13] = ovariectomized monkeys; cited from earlier work
[14] = cited from earlier work
[15] = cited from earlier work; remark: listed apart in the source
[16] = approximately; cited from earlier work
[17] = test system: metastatic melanoma; details: intravenously twice weekly; stage IV or unresectable stage III; cited from earlier work
[18] = test system: metastatic melanoma; details: 8 mg/kg once weekly, i.v.; stage IV metastatic melanoma; cited from earlier work
[19] = 300 mg/kg, p.o., b.i.d., day 11

purified murine αvβ3 integrin, sequence (P43406 31-885): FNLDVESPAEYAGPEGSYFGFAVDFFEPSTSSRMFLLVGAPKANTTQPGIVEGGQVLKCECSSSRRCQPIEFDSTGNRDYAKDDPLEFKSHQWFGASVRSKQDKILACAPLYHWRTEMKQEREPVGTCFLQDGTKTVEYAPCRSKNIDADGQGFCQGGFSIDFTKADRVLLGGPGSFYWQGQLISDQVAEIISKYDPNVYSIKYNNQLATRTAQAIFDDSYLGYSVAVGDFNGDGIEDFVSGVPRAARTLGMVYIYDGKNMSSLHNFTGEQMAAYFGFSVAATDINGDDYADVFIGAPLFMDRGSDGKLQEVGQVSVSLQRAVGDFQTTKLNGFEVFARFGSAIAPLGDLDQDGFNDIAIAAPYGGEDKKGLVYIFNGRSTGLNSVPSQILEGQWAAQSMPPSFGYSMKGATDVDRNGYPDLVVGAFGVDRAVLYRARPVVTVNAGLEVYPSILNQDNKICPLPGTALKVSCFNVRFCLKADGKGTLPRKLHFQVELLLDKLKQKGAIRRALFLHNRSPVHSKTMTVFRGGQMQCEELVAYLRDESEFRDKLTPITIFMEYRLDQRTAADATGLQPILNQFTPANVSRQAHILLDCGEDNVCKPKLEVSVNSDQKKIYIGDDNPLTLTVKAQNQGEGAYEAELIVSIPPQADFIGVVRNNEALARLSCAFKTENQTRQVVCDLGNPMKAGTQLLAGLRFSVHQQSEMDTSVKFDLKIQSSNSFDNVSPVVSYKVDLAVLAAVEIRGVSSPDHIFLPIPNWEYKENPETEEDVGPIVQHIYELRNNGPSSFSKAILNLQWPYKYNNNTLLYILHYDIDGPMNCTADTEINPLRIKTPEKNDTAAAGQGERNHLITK
purified murine αvβ3 integrin, sequence (P43406 887-1044): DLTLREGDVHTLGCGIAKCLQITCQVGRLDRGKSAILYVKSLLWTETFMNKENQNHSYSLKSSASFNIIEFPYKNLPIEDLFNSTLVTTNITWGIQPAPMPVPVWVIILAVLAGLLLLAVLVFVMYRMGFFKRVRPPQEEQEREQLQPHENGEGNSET
purified murine αvβ3 integrin, sequence (O54890 26-787): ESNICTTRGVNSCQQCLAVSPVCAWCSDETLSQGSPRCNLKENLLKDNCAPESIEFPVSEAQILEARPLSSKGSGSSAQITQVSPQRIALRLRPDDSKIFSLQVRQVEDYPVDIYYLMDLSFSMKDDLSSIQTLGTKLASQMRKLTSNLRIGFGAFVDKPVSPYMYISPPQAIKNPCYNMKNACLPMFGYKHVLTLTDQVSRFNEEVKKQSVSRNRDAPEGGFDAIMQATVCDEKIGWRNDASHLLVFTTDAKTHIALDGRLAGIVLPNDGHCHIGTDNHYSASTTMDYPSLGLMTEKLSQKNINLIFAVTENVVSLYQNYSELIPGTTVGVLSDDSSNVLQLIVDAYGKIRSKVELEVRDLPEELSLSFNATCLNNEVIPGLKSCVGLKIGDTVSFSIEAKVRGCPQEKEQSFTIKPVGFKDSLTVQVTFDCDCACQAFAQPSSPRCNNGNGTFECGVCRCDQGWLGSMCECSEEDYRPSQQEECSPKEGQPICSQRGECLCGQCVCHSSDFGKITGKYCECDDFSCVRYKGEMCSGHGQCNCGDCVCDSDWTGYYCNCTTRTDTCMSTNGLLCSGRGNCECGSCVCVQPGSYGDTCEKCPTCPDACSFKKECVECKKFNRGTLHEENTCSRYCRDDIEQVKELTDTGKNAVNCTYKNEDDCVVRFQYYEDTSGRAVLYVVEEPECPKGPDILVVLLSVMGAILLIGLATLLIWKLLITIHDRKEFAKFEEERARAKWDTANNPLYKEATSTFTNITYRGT
human integrin αvβ3, sequence (P06756 891-1048): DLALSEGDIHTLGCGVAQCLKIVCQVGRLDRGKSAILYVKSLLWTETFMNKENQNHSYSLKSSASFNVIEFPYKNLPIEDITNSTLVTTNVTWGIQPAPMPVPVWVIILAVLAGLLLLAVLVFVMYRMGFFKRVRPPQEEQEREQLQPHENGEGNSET
human integrin αvβ3, sequence (P05106 27-788): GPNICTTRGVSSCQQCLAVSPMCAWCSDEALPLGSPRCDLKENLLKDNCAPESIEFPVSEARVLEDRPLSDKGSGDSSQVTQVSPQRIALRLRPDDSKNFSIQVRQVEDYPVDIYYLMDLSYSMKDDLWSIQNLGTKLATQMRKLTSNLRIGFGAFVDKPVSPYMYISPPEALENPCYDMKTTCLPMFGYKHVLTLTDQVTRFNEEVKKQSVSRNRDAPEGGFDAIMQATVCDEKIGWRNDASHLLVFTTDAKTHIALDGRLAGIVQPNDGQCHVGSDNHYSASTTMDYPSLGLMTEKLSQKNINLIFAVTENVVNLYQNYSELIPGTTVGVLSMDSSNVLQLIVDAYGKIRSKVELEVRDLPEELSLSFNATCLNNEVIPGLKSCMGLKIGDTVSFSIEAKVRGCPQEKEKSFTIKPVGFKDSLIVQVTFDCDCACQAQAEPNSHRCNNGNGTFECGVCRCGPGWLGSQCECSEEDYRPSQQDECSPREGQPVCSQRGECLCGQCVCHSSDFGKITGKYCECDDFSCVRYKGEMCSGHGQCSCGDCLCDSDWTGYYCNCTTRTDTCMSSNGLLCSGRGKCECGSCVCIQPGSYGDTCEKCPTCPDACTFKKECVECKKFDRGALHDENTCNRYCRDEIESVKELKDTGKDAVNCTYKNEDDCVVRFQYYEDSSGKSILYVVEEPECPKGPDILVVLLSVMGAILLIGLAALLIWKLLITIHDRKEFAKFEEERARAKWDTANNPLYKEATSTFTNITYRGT
human integrin αvβ3, sequence (P06756 31-889): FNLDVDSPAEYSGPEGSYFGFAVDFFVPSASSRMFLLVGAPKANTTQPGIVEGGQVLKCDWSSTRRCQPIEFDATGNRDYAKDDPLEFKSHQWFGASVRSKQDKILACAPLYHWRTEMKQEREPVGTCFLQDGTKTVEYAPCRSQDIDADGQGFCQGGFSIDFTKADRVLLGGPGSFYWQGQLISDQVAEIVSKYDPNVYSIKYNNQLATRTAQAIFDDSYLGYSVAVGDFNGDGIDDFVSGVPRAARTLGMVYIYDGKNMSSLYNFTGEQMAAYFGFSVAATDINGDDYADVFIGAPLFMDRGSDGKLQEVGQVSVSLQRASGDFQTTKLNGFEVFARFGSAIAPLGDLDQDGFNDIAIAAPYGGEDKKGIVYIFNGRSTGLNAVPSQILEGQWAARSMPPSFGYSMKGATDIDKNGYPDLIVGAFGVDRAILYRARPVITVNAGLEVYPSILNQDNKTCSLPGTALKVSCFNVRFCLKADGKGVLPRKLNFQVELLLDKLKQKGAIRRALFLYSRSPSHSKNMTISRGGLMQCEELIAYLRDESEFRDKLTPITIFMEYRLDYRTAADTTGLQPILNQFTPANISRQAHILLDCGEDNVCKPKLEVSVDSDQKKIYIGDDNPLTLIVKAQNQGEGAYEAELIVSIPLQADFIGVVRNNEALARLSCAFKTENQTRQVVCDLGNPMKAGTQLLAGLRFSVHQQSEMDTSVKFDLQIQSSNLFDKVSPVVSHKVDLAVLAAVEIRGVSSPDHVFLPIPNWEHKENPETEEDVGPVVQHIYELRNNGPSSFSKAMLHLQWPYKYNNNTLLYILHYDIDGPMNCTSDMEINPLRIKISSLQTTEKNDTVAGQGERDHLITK
purified human αvβ3 integrin, sequence (P05106 27-788): as the sequence (P05106 27-788) above
purified human αvβ3 integrin, sequence (P06756 31-889): as the sequence (P06756 31-889) above
purified human αvβ3 integrin, sequence (P06756 891-1048): as the sequence (P06756 891-1048) above

O=P1(N(CCCl)CCCl)NCCCO1 (stereo not drawn) [Cyclophosphamide, cyclophosphamide, reference compound]
reduction of tumor colony number vs vehicle ([1]; 300 mg/kg, i.p., q.d.): 99%

COc1ccc([C@H](CC(=O)O)N2CCN(CCCc3ccc4c(n3)NCCC4)C2=O)cn1 [MK-0429, 3(S)-(6-methoxypyridin-3-yl)-3-[2-oxo-3-[3-(5,6,7,8-tetrahydro-[1,8]-naphthyridin-2-yl)propyl]imidazolidin-1-yl] propionic acid]
Kd [2]: 0.33 ± 0.04 nM | Kd [3]: 0.56 ± 0.07 nM | Kd [4]: 1.23 ± 0.11 nM | IC50 [5]: 0.58 ± 0.3 nM | fold less potent in blocking adhesion of HeK293-αvβ5 to vitronectin [6]: ~ 100 fold | fold less active in blocking adhesion mediated by αIIbβ3 to fibrinogen [7]: > 1,000 fold | fold less active in blocking adhesion mediated by α5β1 to fibronectin [8]: > 1,000 fold | effect on body weight [9]: no significant weight loss | reduction of tumor colony number vs vehicle ([1]; 100 mg/kg, p.o., b.i.d.): 64% | total tumor colony number on lung surface ([1]; 100 mg/kg, p.o., b.i.d.): 33±6 | total tumor area in lung sections (H&E) ([1]; 300 mg/kg, b.i.d., Veh 11.1±0.4, n=5/group): 5.0±0.7 mm^2 | reduction of tumor colony number vs vehicle ([1]; 300 mg/kg, p.o., b.i.d.): 57% | total tumor colony number on lung surface ([1]; 300 mg/kg, p.o., b.i.d.): 39±9 | reduction of melanoma colonies in all lung regions ([1]; 100 and 300 mg/kg, p.o., b.i.d., five lung regions): 53–68% | reduction of visible metastatic colonies counted on the ex vivo lung surface ([10]; 300 mg/kg twice daily for two weeks, p<0.05 vs. Veh): 32% | decrease of metastasis in the lungs, ex vivo bioluminescence, vs vehicle ([10]; 300 mg/kg, p.o., b.i.d.): ~ 40% | ex vivo lung tumor burden (bioluminescence) ([10]; 300 mg/kg, p.o., b.i.d., Veh 118.1±27.1, not statistically significant): 69.9±5.9 ×10^5 photons/sec | reduction of melanoma burden in the ventral lung (bioluminescence) vs vehicle ([10]; 300 mg/kg, p.o., b.i.d., day 8): 38% | reduction of tumor metastases in the dorsal lung (bioluminescence) vs vehicle ([10]; 300 mg/kg, p.o., b.i.d., day 8): 15% | reduction of melanoma burden in the ventral lung (bioluminescence) vs vehicle [10, 19]: 37% | reduction of tumor metastases in the dorsal lung (bioluminescence) vs vehicle [10, 19]: 54% | reduction of tumor metastases in the dorsal lung (bioluminescence) vs vehicle ([10]; 300 mg/kg, p.o., b.i.d., day 15, p=0.0561 vs. Veh): 38% | IC50 [11]: 12.2 ± 4.5 nM | bone mass [12]: increases bone mass | bone turnover [12]: significantly reduces bone turnover | bone mass [13]: increases bone mass | bone turnover [13]: significantly reduces bone turnover | bone mineral density at the spine and hip compared to placebo ([14]; 100 or 400 mg once daily, or 200 mg twice daily for 12 months): significant increase | tolerability ([14]; postmenopausal women with osteoporosis): well tolerated and without serious adverse events | bone resorption marker urinary N-telopeptide ([15]; 200 and 1,600 mg orally, twice daily for four weeks): significantly decreased | tolerability ([15]; up to 1,600 mg twice daily for four weeks): well tolerated at this high dose; also recorded: well tolerated and without serious adverse events

Cilengitide [reference compound]
half-life [16]: 2 to 4 h | clinical efficacy as single-agent therapy for advanced melanoma [17]: minimal clinical efficacy

B1: etaracizumab: monoclonal antibody against αvβ3 (antibody, chains of the INN, looked up, V domains shown)
VH: QVQLVESGGGVVQPGRSLRLSCAASGFTFSSYDMSWVRQAPGKGLEWVAKVSSGGGSTYYLDTVQGRFTISRDNSKNTLYLQMNSLRAEDTAVYYCARHLHGSFASWGQGTTVTVSS
VL: EIVLTQSPATLSLSPGERATLSCQASQSISNFLHWYQQRPGQAPRLLIRYRSQSISGIPARFSGSGSGTDFTLTISSLEPEDFAVYYCQQSGSWPLTFGGGTKVEIK
half-life [16]: a few days | median survival rate, alone vs in combination with dacarbazine [18]: not different
